Data from ChEMBL document CHEMBL1140485, “MexAB-OprM specific efflux pump inhibitors in Pseudomonas aeruginosa. Part 7: highly soluble and in vivo active quaternary ammonium analogue D13-9001, a potential preclinical candidate” (Bioorg Med Chem, 2007).
Converted amounts (≈) assume the structure as drawn.

Assays:
Pseudomonas aeruginosa [1] = assay: Inhibition of Pseudomonas aeruginosa PAM1723 MexAB-OprM assessed as drug level required to decrease MIC of aztreonam
How it was run: (§1)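 P. aeruginosa PAM1723 overexpresses MexAB-OprM, with MexCD-OprJ and MexEF-OprN disrupted. The partner antibiotic's MIC was measured with and without inhibitor by NCCLS broth microdilution in Mueller–Hinton broth. Inoculum was 1 × 10⁶ CFU/mL, incubated 18 h at 37 °C, and growth was read visually. The value is the minimum inhibitor concentration that lowers the partner's MIC 8-fold (MPC₈).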

Pseudomonas aeruginosa [2] = assay: Inhibition of Pseudomonas aeruginosa PAM1723 MexAB-OprM assessed as drug level required to decrease MIC of levofloxacin in presence of 0.125% HAS; how it was run: as §1
Pseudomonas aeruginosa [3] = assay: Inhibition of Pseudomonas aeruginosa PAM1723 MexAB-OprM assessed as drug level required to decrease MIC of levofloxacin; how it was run: as §1
Mus musculus [4] = assay: Toxicity in mouse assessed as lethal effect at 50 mg/kg, iv; assay type: organism-based; set-up: dose 50 mg/kg, route intravenous; details: in vivo
How it was run: (§2)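 Mice received a single intravenous dose at 50 or 100 mg/kg in groups of three. The read-out was the number of deaths per group.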

[5] = Aqueous solubility at pH 6.8; assay type: physicochemical; details: buffer
Mus musculus [6] = assay: Toxicity in mouse assessed as lethal effect at 100 mg/kg, iv; assay type: organism-based; set-up: dose 100 mg/kg, route intravenous; details: in vivo; how it was run: as §2
[7] = AUC (0 to infinity) in Sprague-Dawley rat at 20 mg/kg, iv; assay type: ADME, organism-based; set-up: time infinity, dose 20 mg/kg, route intravenous; details: plasma
How it was run: (§3)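 Rats (SD) given compound by 2 h intravenous infusion with AZT 1000 mg/kg, in 40 mL/kg 0.0005 N NaOH-saline. Blood sampled at 40, 80 and 120 min into infusion and 0.25, 0.5, 1, 2 and 4 h after its end. Plasma stored at −20 °C, spiked with propranolol internal standard, extracted with MeCN and centrifuged before analysis.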

Rattus norvegicus [8] = assay: Volume of distribution at steady state (0 to infinity) in Sprague-Dawley rat at 5 mg/kg, iv; assay type: ADME, organism-based; set-up: dose 5 mg/kg, route intravenous; details: in vivo
How it was run: (§4)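 Rats received a 2 h intravenous infusion at 1.25, 5 or 20 mg/kg, given with AZT 1000 mg/kg in 40 mL/kg 0.0005 N NaOH-saline. Blood was drawn at 40, 80 and 120 min into the infusion, then 0.25, 0.5, 1, 2 and 4 h after it ended. Plasma was stored at −20 °C and extracted with MeCN using propranolol as internal standard.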

[9] = Drug level in Sprague-Dawley rat serum at 5 mg/kg, iv after 2 hrs; assay type: ADME, organism-based; set-up: dose 5 mg/kg, route intravenous; details: read-out: Activity; how it was run: as §4
[10] = Half life in cynomolgus monkey at 5 mg/kg, iv; assay type: ADME, organism-based, Macaca fascicularis; set-up: dose 5 mg/kg, route intravenous; details: in vivo
How it was run: (§5)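 Monkeys received a 1 h intravenous infusion at 1 or 5 mg/kg in 10 mL/kg saline. Plasma was processed as for the rat samples: centrifuged, stored at −20 °C, then MeCN extraction with propranolol internal standard.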

Rattus norvegicus [11] = assay: Volume of distribution at steady state (0 to infinity) in Sprague-Dawley rat at 1.25 mg/kg, iv; assay type: ADME, organism-based; set-up: dose 1.25 mg/kg, route intravenous; details: in vivo; how it was run: as §4
Rattus norvegicus [12] = assay: Mean residential time (0 to infinity) in Sprague-Dawley rat at 5 mg/kg, iv; assay type: ADME, organism-based; set-up: dose 5 mg/kg, route intravenous; details: in vivo; how it was run: as §4
[13] = AUC (0 to infinity) in cynomolgus monkey at 1 mg/kg, iv; assay type: ADME, organism-based, Macaca fascicularis; set-up: time infinity, dose 1 mg/kg, route intravenous; details: plasma
How it was run: (§6)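 Monkeys given compound alone by 1 h intravenous infusion in 10 mL/kg saline. Plasma prepared and analysed as in the rat study: propranolol internal standard, MeCN extraction, centrifugation.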

Rattus norvegicus [14] = assay: Half life in Sprague-Dawley rat at 5 mg/kg, iv; assay type: ADME, organism-based; set-up: dose 5 mg/kg, route intravenous; details: in vivo; how it was run: as §4
[15] = Half life in cynomolgus monkey at 1 mg/kg, iv; assay type: ADME, organism-based, Macaca fascicularis; set-up: dose 1 mg/kg, route intravenous; details: in vivo; how it was run: as §5
[16] = Clearance (0 to infinity) in cynomolgus monkey at 1 mg/kg, iv; assay type: ADME, organism-based, Macaca fascicularis; set-up: dose 1 mg/kg, route intravenous; details: in vivo; how it was run: as §5
[17] = AUC (0 to infinity) in cynomolgus monkey at 5 mg/kg, iv; assay type: ADME, organism-based, Macaca fascicularis; set-up: time infinity, dose 5 mg/kg, route intravenous; details: plasma; how it was run: as §6
Rattus norvegicus [18] = assay: Mean residential time (0 to infinity) in Sprague-Dawley rat at 20 mg/kg, iv; assay type: ADME, organism-based; set-up: dose 20 mg/kg, route intravenous; details: in vivo; how it was run: as §4
Rattus norvegicus [19] = assay: Half life in Sprague-Dawley rat at 20 mg/kg, iv; assay type: ADME, organism-based; set-up: dose 20 mg/kg, route intravenous; details: in vivo; how it was run: as §4
[20] = Drug level in cynomolgus monkey serum at 1 mg/kg, iv after 1 hr; assay type: ADME, organism-based, Macaca fascicularis; set-up: dose 1 mg/kg, route intravenous; details: read-out: Activity; how it was run: as §5
[21] = Mean residential time (0 to infinity) in cynomolgus monkey at 1 mg/kg, iv; assay type: ADME, organism-based, Macaca fascicularis; set-up: dose 1 mg/kg, route intravenous; details: in vivo; how it was run: as §5
[22] = AUC (0 to infinity) in Sprague-Dawley rat at 1.25 mg/kg, iv; assay type: ADME, organism-based; set-up: time infinity, dose 1.25 mg/kg, route intravenous; details: plasma; how it was run: as §3
Rattus norvegicus [23] = assay: Volume of distribution at steady state (0 to infinity) in Sprague-Dawley rat at 20 mg/kg, iv; assay type: ADME, organism-based; set-up: dose 20 mg/kg, route intravenous; details: in vivo; how it was run: as §4
[24] = AUC (0 to infinity) in Sprague-Dawley rat at 5 mg/kg, iv; assay type: ADME, organism-based; set-up: time infinity, dose 5 mg/kg, route intravenous; details: plasma; how it was run: as §3
[25] = Drug level in cynomolgus monkey serum at 5 mg/kg, iv after 1 hr; assay type: ADME, organism-based, Macaca fascicularis; set-up: dose 5 mg/kg, route intravenous; details: read-out: Activity; how it was run: as §5
Rattus norvegicus [26] = assay: Mean residential time (0 to infinity) in Sprague-Dawley rat at 1.25 mg/kg, iv; assay type: ADME, organism-based; set-up: dose 1.25 mg/kg, route intravenous; details: in vivo; how it was run: as §4
[27] = Clearance (0 to infinity) in cynomolgus monkey at 5 mg/kg, iv; assay type: ADME, organism-based, Macaca fascicularis; set-up: dose 5 mg/kg, route intravenous; details: in vivo; how it was run: as §5
[28] = Volume of distribution at steady state (0 to infinity) in cynomolgus monkey at 5 mg/kg, iv; assay type: ADME, organism-based, Macaca fascicularis; set-up: dose 5 mg/kg, route intravenous; details: in vivo, read-out: Vdss; how it was run: as §5
[29] = Drug level in Sprague-Dawley rat serum at 1.25 mg/kg, iv after 2 hrs; assay type: ADME, organism-based; set-up: dose 1.25 mg/kg, route intravenous; details: read-out: Activity; how it was run: as §4
[30] = Drug level in Sprague-Dawley rat serum at 20 mg/kg, iv after 2 hrs; assay type: ADME, organism-based; set-up: dose 20 mg/kg, route intravenous; details: read-out: Activity; how it was run: as §4
[31] = Volume of distribution at steady state (0 to infinity) in cynomolgus monkey at 1 mg/kg, iv; assay type: ADME, organism-based, Macaca fascicularis; set-up: dose 1 mg/kg, route intravenous; details: in vivo, read-out: Vdss; how it was run: as §5
Rattus norvegicus [32] = assay: Half life in Sprague-Dawley rat at 1.25 mg/kg, iv; assay type: ADME, organism-based; set-up: dose 1.25 mg/kg, route intravenous; details: in vivo; how it was run: as §4
[33] = Mean residential time (0 to infinity) in cynomolgus monkey at 5 mg/kg, iv; assay type: ADME, organism-based, Macaca fascicularis; set-up: dose 5 mg/kg, route intravenous; details: in vivo; how it was run: as §5

CN(C)CCNC(=O)O[C@@H]1CCCN(c2nc3cc(C(=O)Nc4nc(C(C)(C)C)cs4)ccn3c(=O)c2/C=C/c2nnn[nH]2)C1
Activity (Pseudomonas aeruginosa [1]): 1 µg/mL
Activity (Pseudomonas aeruginosa [2]): 4 µg/mL
Activity (Pseudomonas aeruginosa [3]): 2 µg/mL
Activity (Mus musculus [4]): Non-toxic

CC(C)(C)c1csc(NC(=O)c2ccn3c(=O)c(/C=C/c4nnn[nH]4)c(N4CCC[C@H](OC(=O)NCC[N+](C)(C)C)C4)nc3c2)n1
solubility [5]: 547 µg/mL

CC(C)(C)c1csc(NC(=O)c2ccn3c(=O)c(/C=C/c4nnn[nH]4)c(N4CCC[C@@H](OC(=O)NCC[N+](C)(C)CC(N)=O)C4)nc3c2)n1
Activity (Pseudomonas aeruginosa [1]): 4 µg/mL
solubility [5]: 95 µg/mL
Activity (Pseudomonas aeruginosa [2]): 4 µg/mL
Activity (Pseudomonas aeruginosa [3]): 4 µg/mL
Activity (Mus musculus [6]): Non-toxic

CC(C)(C)c1csc(NC(=O)c2ccn3c(=O)c(/C=C/c4nnn[nH]4)c(N4CCC[C@@H](OC(=O)NCC[N+](C)(C)C)C4)nc3c2)n1
Activity (Pseudomonas aeruginosa [1]): 2 µg/mL
Activity (Pseudomonas aeruginosa [2]): 4 µg/mL
Activity (Pseudomonas aeruginosa [3]): 2 µg/mL

CC(C)(C)c1csc(NC(=O)c2ccn3c(=O)c(/C=C/c4nnn[nH]4)c(N4CCC(OC(=O)NCC[N+](C)(C)CC(=O)[O-])CC4)nc3c2)n1
Activity (Pseudomonas aeruginosa [1]): 4 µg/mL
solubility [5]: 170 µg/mL (≈ 245 µM)
Activity (Pseudomonas aeruginosa [2]): 16 µg/mL
Activity (Pseudomonas aeruginosa [3]): 8 µg/mL

CC(C)(C)c1csc(NC(=O)c2ccn3c(=O)c(/C=C/c4nnn[nH]4)c(N4CCC[C@@H](OC(=O)NCCC[N+](C)(C)CC(=O)[O-])C4)nc3c2)n1
Activity (Pseudomonas aeruginosa [1]): 2 µg/mL
solubility [5]: 610 µg/mL (≈ 862 µM)
Activity (Pseudomonas aeruginosa [2]): 4 µg/mL
Activity (Pseudomonas aeruginosa [3]): 4 µg/mL

CC(C)(C)c1csc(NC(=O)c2ccn3c(=O)c(/C=C/c4nnn[nH]4)c(N4CCC[C@@H](CC(=O)NCC[N+](C)(C)CC(=O)[O-])C4)nc3c2)n1
Activity (Pseudomonas aeruginosa [1]): 4 µg/mL
solubility [5]: 860 µg/mL (≈ 1240 µM)
Activity (Pseudomonas aeruginosa [2]): 8 µg/mL
Activity (Pseudomonas aeruginosa [3]): 4 µg/mL

CC(C)(C)c1csc(NC(=O)c2ccn3c(=O)c(/C=C/c4nnn[nH]4)c(N4CCC/C(=C\C(=O)NCC[N+](C)(C)CC(=O)[O-])C4)nc3c2)n1
Activity (Pseudomonas aeruginosa [1]): 8 µg/mL
Activity [5]: Not Active
Activity (Pseudomonas aeruginosa [2]): > 16 µg/mL
Activity (Pseudomonas aeruginosa [3]): 16 µg/mL

CC(C)(C)c1csc(NC(=O)c2ccn3c(=O)c(/C=C/c4nnn[nH]4)c(N4CCC[C@@H](OC(=O)NCC[N+](C)(C)CC(=O)[O-])C4)nc3c2)n1
AUC(0-inf) [7]: 14200 ng·h/mL
Activity (Pseudomonas aeruginosa [1]): 2 µg/mL
Vdss (Rattus norvegicus [8]): 1.712 L/kg
concentration at 2 h [9]: 1840 ng/mL
half-life [10]: 24.6 min
Vdss (Rattus norvegicus [11]): 3.049 L/kg
MRT (Rattus norvegicus [12]): 1.209 h
solubility [5]: 747 µg/mL (≈ 1080 µM)
AUC(0-inf) [13]: 1490 ng·h/mL
t1/2 (Rattus norvegicus [14]): 10.8 min
half-life [15]: 16.8 min
clearance [16]: 11.2 mL/min/kg
Activity (Pseudomonas aeruginosa [2]): 4 µg/mL
AUC(0-inf) [17]: 7890 ng·h/mL
MRT (Rattus norvegicus [18]): 1.215 h
t1/2 (Rattus norvegicus [19]): 15 min
concentration at 1 h [20]: 1220 ng/mL
MRT inf [21]: 36.8 min
AUC(0-inf) [22]: 486 ng·h/mL
Vdss (Rattus norvegicus [23]): 1.71 L/kg
AUC(0-inf) [24]: 3530 ng·h/mL
concentration at 1 h [25]: 7640 ng/mL
MRT (Rattus norvegicus [26]): 1.186 h
Activity (Pseudomonas aeruginosa [3]): 2 µg/mL
clearance [27]: 10.7 mL/min/kg
Vd [28]: 0.4 L/kg
Activity (Mus musculus [6]): Non-toxic
concentration at 2 h [29]: 262 ng/mL
concentration at 2 h [30]: 8040 ng/mL
Vd [31]: 0.414 L/kg
t1/2 (Rattus norvegicus [32]): 13.8 min
MRT inf [33]: 37.5 min

CC(C)(C)c1csc(NC(=O)c2ccn3c(=O)c(/C=C/c4nnn[nH]4)c(N4CCC[C@@H](OC(N)=O)C4)nc3c2)n1
Activity (Pseudomonas aeruginosa [1]): < 0.25 µg/mL
solubility [5]: 9.2 µg/mL (≈ 16.3 µM)
Activity (Pseudomonas aeruginosa [2]): 2 µg/mL
Activity (Pseudomonas aeruginosa [3]): 0.5 µg/mL
